Where a SMILES comes first, the peptide text is derived from it. Bridges are numbered along the chain shown (N, C = ends). [ ]: non-standard residue; d: D form. S5 = C=CCCC[C@](C)(N)C(=O)O
Columns and labels:
[1] = format: physicochemical; details: fit of NMR chemical shift changes with concentration, D2O, 298 K, pH 7.0
[2] = Dynamic light scattering of free peptides; format: physicochemical; details: DLS, lower peptide concentration (100 µM)
Procedure, shortened: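 Free stapled peptide stocks, quantified by absorbance at 280 nm, were diluted into D₂O or H₂O to 100 µM or 1 mM and centrifuged at 6,000–8,000 g before loading. Light scattering was recorded as one hundred 5-s scans per sample at ambient temperature and corrected for solvent signal. Normalized intensity was plotted against radius, and the hydrodynamic radius and polydispersity index of major peaks were reported.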

[3] = biological target: CA-CTD dimerization helix peptide CTD dimerization helix (Human immunodeficiency virus 1) (UniProt O93182); details: cited from earlier work

Row | Compound | Kd of self-association, isodesmic model of indefinite association [1] | effective radius of gyration of monomer [2] | Kd [3]
1 | CC[C@H](C)[C@H](N)C(=O)N[C@H](C(=O)N[C@@H](Cc1ccccc1)C(=O)N[C@@]1(C)CCC/C=C\CCC[C@@](C)(C(=O)N[C@@H](Cc2ccc(O)cc2)C(=O)N[C@@H](Cc2ccc(O)cc2)C(=O)NCC(=O)N[C@@H](CCCCN)C(=O)N[C@@H](CCCCN)C(=O)N[C@@H](CCCCN)C(N)=O)NC(=O)[C@H](CC(C)C)NC(=O)[C@H](CC(C)C)NC(=O)[C@H](CC(=O)O)NC1=O)[C@@H](C)O [NYAD-13] (H-ITF[S5]DLL[S5]YYGKKK-NH2; staple (Z) 4-8; N-terminus and C-terminus assumed) | 2500 ± 1400 µM | 1 nm | 
2 | CA-CTD dimerization helix peptide CTD dimerization helix (from UniProt O93182) |  |  | 17 µM

— publication PMC3306222 (Biopolymers, 2011)
